These results are taken from ChEMBL document CHEMBL4765404, “Identification of benzofused five-membered sultams, potent dual NOD1/NOD2 antagonists in vitro and in vivo” (Eur J Med Chem, 2020).

Holding throughout (format): cell-based
In data set [1] the target is T1, Nucleotide-binding oligomerization domain-containing protein 2 (Homo sapiens, UniProt Q9HC29). Nature of the data set: Antagonist activity at human NOD2 in HEK-Blue hNOD2 cells assessed as reduction in secreted alkaline phosphatase reporter activity at 10 uM preincubated for 3 hrs followed by stimulated with MDP for 20 hrs by Spectrophotometer method.
The target in data set [2] is T1, Nucleotide-binding oligomerization domain-containing protein 2. The experiment in a line: Antagonist activity at human NOD2 in HEK-Blue hNOD2 cells assessed as secreted alkaline phosphatase reporter activity preincubated for 3 hrs followed by stimulated with MDP for 20 hrs by Spectrophotometer method.
Data set [3] in a line: Cytotoxicity against human HEK-Blue hNOD2 cells assessed as cell viability measured by SRB assay. An outline of the steps: (§1)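 Run on the same HEK-Blue hNOD1 (C12-iE-DAP 50 ng/mL) or hNOD2 (MDP 100 ng/mL) wells after SEAP readout, following 3 h compound plus 20 h stimulation. Cells fixed in 80% TCA, 4 °C, 1 h; SRB in 1% acetic acid, 10 min; washed, dried; dye dissolved in 10 mM Tris base; A515. Growth inhibition = (C−T)/C × 100, n = 3.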

The nature of data set [4]: Cytotoxicity against human HEK-Blue hNOD1 cells assessed as cell viability measured by SRB assay. An outline of the steps: as §1

T1 sequence (Q9HC29 whole entry, the tested form may be a part): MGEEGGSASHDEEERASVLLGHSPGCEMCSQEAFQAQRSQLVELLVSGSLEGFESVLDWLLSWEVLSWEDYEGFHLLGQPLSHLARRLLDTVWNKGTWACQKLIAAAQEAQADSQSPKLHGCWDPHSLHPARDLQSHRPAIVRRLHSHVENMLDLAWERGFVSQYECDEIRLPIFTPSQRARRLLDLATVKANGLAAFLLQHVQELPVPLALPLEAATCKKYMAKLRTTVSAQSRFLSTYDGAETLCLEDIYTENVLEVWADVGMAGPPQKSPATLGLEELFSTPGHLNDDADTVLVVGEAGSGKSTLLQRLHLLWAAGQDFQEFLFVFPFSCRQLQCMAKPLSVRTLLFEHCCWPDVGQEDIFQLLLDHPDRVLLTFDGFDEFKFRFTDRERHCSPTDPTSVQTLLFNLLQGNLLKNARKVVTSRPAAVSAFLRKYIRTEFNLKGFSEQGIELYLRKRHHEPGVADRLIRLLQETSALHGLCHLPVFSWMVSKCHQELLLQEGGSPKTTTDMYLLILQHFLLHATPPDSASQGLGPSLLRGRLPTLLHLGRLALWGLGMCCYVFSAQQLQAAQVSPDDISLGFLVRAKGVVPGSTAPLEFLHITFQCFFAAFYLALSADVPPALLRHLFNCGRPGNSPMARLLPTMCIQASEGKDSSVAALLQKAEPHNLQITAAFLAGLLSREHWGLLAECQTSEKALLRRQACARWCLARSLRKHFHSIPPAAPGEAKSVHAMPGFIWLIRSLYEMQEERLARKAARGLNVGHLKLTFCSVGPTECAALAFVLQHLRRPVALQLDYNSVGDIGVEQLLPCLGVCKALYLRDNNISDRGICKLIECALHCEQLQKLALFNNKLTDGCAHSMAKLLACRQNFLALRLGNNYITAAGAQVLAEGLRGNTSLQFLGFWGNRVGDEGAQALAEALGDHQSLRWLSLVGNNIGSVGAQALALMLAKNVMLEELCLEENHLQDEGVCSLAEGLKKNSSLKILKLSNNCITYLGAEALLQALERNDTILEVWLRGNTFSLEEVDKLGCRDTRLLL

With `CCCCOC(=O)CC1c2cccc(C)c2S(=O)(=O)N1C(C)=O` (stereo not drawn), the inhibition in data set [1] came to 6.59%.

On to `CCCCOC(=O)CC1c2cccc(C)c2S(=O)(=O)N1C(=O)/C=C/c1ccc(Cl)cc1` (stereo not drawn), for which the inhibition in data set [1] stood at 35%.

Turning to `CCCCc1nnc(CC2c3cccc(C)c3S(=O)(=O)N2C(=O)c2cccc(C(F)(F)F)c2)o1` (stereo not drawn), in data set [2], the IC50 is 4.65 µM.

For the compound `CCCCOC(=O)CC1c2cc(OC)cc(OC)c2S(=O)(=O)N1C(=O)c1ccc(C(F)(F)F)cc1` (stereo not drawn), the IC50 in data set [2] is 3.96 µM.

In the case of `CCCCOC(=O)CC1c2cccc(C)c2S(=O)(=O)N1S(C)(=O)=O` (stereo not drawn), the inhibition in data set [1] stood at 5.29%.

Consider `Cc1cccc2c1S(=O)(=O)N(C(=O)c1ccc(C(F)(F)F)cc1)C2CC(=O)Nc1ccccc1` (stereo not drawn), for which, in data set [1], the inhibition came out at 30.3%.

As to `Cc1cccc2c1S(=O)(=O)N(C(=O)c1ccc(C(F)(F)F)cc1)C2CC(=O)O` (stereo not drawn), the inhibition in data set [1] was determined as 10.3%.

Take `C=CCN1C(CC(=O)OCCCC)c2cccc(C)c2S1(=O)=O` (stereo not drawn): the inhibition in data set [1] was found to be 5.52%.

`Cc1cccc2c1S(=O)(=O)N(C(=O)c1ccc(C(F)(F)F)cc1)C2CC(=O)OC(C)(C)C` (stereo not drawn): in data set [2], the IC50 came to 4.65 µM.

Turning to `CCCCc1noc(CC2c3cccc(C)c3S(=O)(=O)N2C(=O)c2cccc(C(F)(F)F)c2)n1` (stereo not drawn), the IC50 in data set [2] turned out to be 5.74 µM.

`CCCCOC(=O)CC1c2cccc(C)c2S(=O)(=O)N1C(=O)c1ccco1` (stereo not drawn): the inhibition in data set [1] is 1.83%.

`CCCCOC(=O)CC1c2cccc(C)c2S(=O)(=O)N1C(=O)OC` (stereo not drawn): the inhibition in data set [1] is -0.67%.

Turning to `CCCCOC(=O)CC1c2cccc(C)c2S(=O)(=O)N1/C=C\C(=O)OCC` (stereo not drawn), the inhibition in data set [1] amounted to 20.6%.

For `CCCCOC(=O)CC1c2cccc(C)c2C(=O)N1C(=O)c1ccc(C(F)(F)F)cc1` (stereo not drawn), in data set [2], the IC50 was determined as 2.36 µM.

`CCCCNC(=O)CC1c2cccc(C)c2S(=O)(=O)N1C(=O)c1ccc(C(F)(F)F)cc1` (stereo not drawn): in data set [1], the inhibition came out at 17.7%.

With `CCCCOC(=O)CC1c2cccc(C)c2S(=O)(=O)N1C(=O)c1ccc(Cl)cc1` (stereo not drawn), the IC50 in data set [2] was determined as 1.74 µM.

Turning to `CCCCOC(=O)CC1c2cccc(C)c2S(=O)(=O)N1Cc1ccc(C(F)(F)F)cc1` (stereo not drawn), the inhibition in data set [1] (filed as antagonist) came out at 42.5%.

For `CCCCOC(=O)CC1c2c(OC)ccc(OC)c2S(=O)(=O)N1C(=O)c1ccc(C(F)(F)F)cc1` (stereo not drawn), the IC50 in data set [2] turned out to be 7.03 µM.

Take `CCCCOC(=O)CC1c2cccc(Cl)c2S(=O)(=O)N1C(=O)c1ccc(C(F)(F)F)cc1` (stereo not drawn): the IC50 in data set [2] amounted to 1.39 µM.

Take `CCCCOC(=O)CC1c2ccc(Cl)c(C)c2S(=O)(=O)N1C(=O)c1ccc(C(F)(F)F)cc1` (stereo not drawn): the IC50 in data set [2] was 9.83 µM.

In the case of `Cc1cccc2c1S(=O)(=O)N(C(=O)c1ccc(C(F)(F)F)cc1)C2CC(N)=O` (stereo not drawn), in data set [1], the inhibition was -9.14%.

With `CCCCOC(=O)CC1c2cccc(C)c2S(=O)(=O)N1C` (stereo not drawn), the inhibition in data set [1] came to 4.63%.

Regarding `CCCCOC(=O)CC1c2cccc(C)c2S(=O)(=O)N1C(=O)c1ccccc1C(F)(F)F` (stereo not drawn), the IC50 in data set [2] was determined as 0.48 µM.

For `CCCCOC(=O)CC1c2cccc(C)c2S(=O)(=O)N1NC(=O)c1ccc(C(F)(F)F)cc1` (stereo not drawn), in data set [1] (filed as antagonist), the inhibition is 60%.

In the case of `CCCCOC(=O)/C=C1\c2cccc(C)c2S(=O)(=O)N1C(=O)c1ccc(C(F)(F)F)cc1`, the inhibition in data set [1] was found to be 54.4%.

As for `CCCCOC(=O)CC1c2cccc(C)c2S(=O)(=O)N1C(=O)c1ccc(C#N)cc1` (stereo not drawn), the IC50 in data set [2] came out at 5.45 µM.

Turning to `CCCCOC(=O)CC1c2cccc(C)c2S(=O)(=O)N1Cc1ccccc1` (stereo not drawn), the inhibition in data set [1] (filed as antagonist) was 41.4%.

For the compound `CCCCOC(=O)CC1c2c(F)ccc(C)c2S(=O)(=O)N1C(=O)c1ccc(C(F)(F)F)cc1` (stereo not drawn), the IC50 in data set [2] came out at 4.05 µM.

Regarding `CCCCOC(=O)CC1c2cccc(C)c2S(=O)(=O)N1CC(=O)c1ccc(C(F)(F)F)cc1` (stereo not drawn), the inhibition in data set [1] was determined as 7.2%.

Regarding `CCCCOCCC1c2cccc(C)c2S(=O)(=O)N1C(=O)c1ccc(C(F)(F)F)cc1` (stereo not drawn), in data set [1] (filed as antagonist), the inhibition came out at 45.9%.

Turning to `CCCCOC(=O)CC1c2cccc(C)c2S(=O)(=O)N1CCCC` (stereo not drawn), the inhibition in data set [1] came out at 9.07%.

As to `CCCCOC(=O)CC1c2cc(F)cc(C)c2S(=O)(=O)N1C(=O)c1ccc(C(F)(F)F)cc1` (stereo not drawn), the IC50 in data set [2] was determined as 6.7 µM.

With `COC(=O)CC1c2cccc(C)c2S(=O)(=O)N1C(=O)c1ccc(C(F)(F)F)cc1` (stereo not drawn), in data set [2], the IC50 came to 3.55 µM.

Regarding `CCCCOC(=O)CC1c2cccc(C)c2S(=O)(=O)N1C(=O)c1cccc(C(F)(F)F)c1` (stereo not drawn), the Activity result in data set [3] and in data set [4] was “Non-Toxic” throughout. Besides, the IC50 in data set [2] came out at 0.93 µM.

Regarding `CCCCOC(=O)CC1c2cccc(C(=O)OCCCC)c2S(=O)(=O)N1C(=O)c1ccc(C(F)(F)F)cc1` (stereo not drawn), in data set [2], the IC50 was 4.29 µM.

On to `CCCCOC(=O)CC1c2cccc(C)c2S(=O)(=O)N1C(=O)c1ccc(C(F)(F)F)cc1` (stereo not drawn), for which the IC50 in data set [2] was determined as 1.18 µM.

On to `CCCCOC(=O)CC1c2cccc(C)c2S(=O)(=O)N1C(=O)c1ccc(C)cc1` (stereo not drawn), for which the inhibition in data set [1] (filed as antagonist) was 55.5%.

`CCCCOC(=O)CC1c2cccc(C)c2S(=O)(=O)N1CC` (stereo not drawn): the inhibition in data set [1] was -1%.

For the compound `CCCCOC(=O)CC1c2cccc(C)c2S(=O)(=O)N1C(=O)c1ccccc1` (stereo not drawn), the inhibition in data set [1] amounted to 24.3%.

Regarding `CCCCOC(=O)/C=C/c1cc(C)cc2c1S(=O)(=O)N(C(=O)c1ccc(C(F)(F)F)cc1)C2CC(=O)OCCCC` (stereo not drawn), the inhibition in data set [1] is 31.4%.

Regarding `CCCCOC(=O)CC1c2cc(C)cc(C)c2S(=O)(=O)N1C(=O)c1ccc(C(F)(F)F)cc1` (stereo not drawn), the IC50 in data set [2] was 1.85 µM.
